In one series the test system is Pichia kudriavzevii. Nature of the series: Antifungal activity against Candida krusei clinical isolates assessed as inhibition of microbial growth incubated for 24 hrs by broth microdilution method. The series is classed as functional. In a few lines:
(§1)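 Twenty-two clinical Candida isolates (8 C. albicans, 4 C. glabrata, 3 C. tropicalis, 3 C. krusei, 2 C. parapsilosis, 2 C. sake) were identified by colony morphology and biochemistry and subcultured at 35 °C for purity. Compounds were dissolved in DMSO and tested by broth microdilution in Sabouraud dextrose broth per NCCLS/CLSI/EUCAST guidance. Values are geometric mean MIC per species (µg/mL).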
A general note: Broth dilution looks for growth in wells or tubes with falling amounts of substance.

For a further series, the system named is Candida albicans. Briefly: Antifungal activity against Candida albicans clinical isolates assessed as inhibition of microbial growth incubated for 24 hrs by broth microdilution method. The series is classed as functional. Summed up:
as §1

In the next series the test system is Proteus mirabilis. Nature of the series: Antibacterial activity against Proteus mirabilis assessed as inhibition of microbial growth incubated for 18 to 22 hrs by broth microdilution method. The series is classed as functional. In a few lines:
(§2)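 Broth microdilution in Mueller-Hinton II broth following NCCLS recommendations; compounds dissolved in DMSO.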

The test system of the next series is Candida tropicalis. Briefly: Antifungal activity against Candida tropicalis clinical isolates assessed as inhibition of microbial growth incubated for 24 hrs by broth microdilution method. The series is classed as functional. In a few lines: as §1
A further series deals with Enterococcus faecalis. Briefly: Antibacterial activity against Streptococcus faecalis assessed as inhibition of microbial growth incubated for 18 to 22 hrs by broth microdilution method. Type of series: functional. Summed up:
as §2

A further series deals with Escherichia coli. Nature of the series: Antibacterial activity against Escherichia coli assessed as inhibition of microbial growth incubated for 18 to 22 hrs by broth microdilution method. Type of series: functional. In a few lines:
as §2

The test system of a further series is Candida parapsilosis. Briefly: Antifungal activity against Candida parapsilosis clinical isolates assessed as inhibition of microbial growth incubated for 24 hrs by broth microdilution method. Particulars: Lodderomyces parapsilosis. The series is classed as functional. In a few lines: as §1
The next series has as its system Klebsiella oxytoca. Briefly: Antibacterial activity against Klebsiella oxytoca assessed as inhibition of microbial growth incubated for 18 to 22 hrs by broth microdilution method. Type of series: functional. Summed up:
as §2

Series [1] deals with Streptococcus alpha-hemolyticus (Streptococcus sp.). Nature of the series: Antibacterial activity against Streptococcus Streptococcus alpha hemolyticus assessed as inhibition of microbial growth incubated for 18 to 22 hrs by broth microdilution method.
The next series relates to Nakaseomyces glabratus. Briefly: Antifungal activity against Candida glabrata clinical isolates assessed as inhibition of microbial growth incubated for 24 hrs by broth microdilution method. The series is classed as functional. Summed up:
as §1

The test system of a further series is Staphylococcus aureus. Nature of the series: Antibacterial activity against Staphylococcus aureus assessed as inhibition of microbial growth incubated for 18 to 22 hrs by broth microdilution method. The series is classed as functional. Summed up: as §2
Series [2] can be described thus: Cytotoxicity against human Hep2 cells assessed as reduction in cell viability incubated for 24 hrs by trypan blue dye exclusion assay. Type of series: cell-based. Particulars: HEp-2 cells. Summed up:
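Hep2 (human laryngeal epidermoid carcinoma) cells were exposed to five concentrations from 0.05 to 100 µg/mL for 24 h at 37 °C, and viability was scored by Trypan Blue exclusion as survival fraction. Controls were medium alone, DMSO-treated cells and 1 mM sodium nitroprusside. CC50 is the mean ± SD of at least three independent experiments.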

Another series relates to Enterobacter. Nature of the series: Antibacterial activity against Enterobacter spp. assessed as inhibition of microbial growth incubated for 18 to 22 hrs by broth microdilution method. The series is classed as functional. Summed up:
as §2

The subject of another series is Staphylococcus warneri. Nature of the series: Antibacterial activity against Staphylococcus warneri assessed as inhibition of microbial growth incubated for 18 to 22 hrs by broth microdilution method. The series is classed as functional. Summed up:
as §2

A short description of series [3]: Selectivity index, ratio of CC50 for human Hep2 cells to MIC for Candida albicans clinical isolates. Type of series: toxicity. Particulars: HEp-2 cells, read-out: Selectivity Index. In a few lines: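 Calculated as Hep2 CC50 (Trypan Blue exclusion, 24 h, 37 °C) divided by MIC against C. albicans.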
The subject of a further series is [Candida] sake. Nature of the series: Antifungal activity against Candida sake clinical isolates assessed as inhibition of microbial growth incubated for 24 hrs by broth microdilution method. Type of series: functional. Particulars: Fermentozyma sake. In a few lines:
as §1

Structures are written as SMILES. In brackets after ≈: the same amount, converted by molar mass.

As usually defined, the MIC is the smallest concentration in the dilution series that meets the test's criterion for growth inhibition. The CC50 is the concentration that lowers cell viability or growth by half. Regarding `CCC(CC)=N/N=C1\NC(=O)CS1`, the MIC in the series with Pichia kudriavzevii is 2 µg/mL; in the series with Candida albicans it was 2 µg/mL; in the series with Proteus mirabilis, at least 256 µg/mL; with Candida tropicalis it was 4 µg/mL; in the series on Enterococcus faecalis, at least 256 µg/mL; in the series with Escherichia coli it was at least 256 µg/mL. For the same compound, the MIC in the series with Candida parapsilosis is 2 µg/mL; with Klebsiella oxytoca it was at least 256 µg/mL; in [1], at least 256 µg/mL; with Nakaseomyces glabratus, 1 µg/mL; in the series on Staphylococcus aureus, at least 256 µg/mL; with Enterobacter, at least 256 µg/mL. The MIC in the series on Staphylococcus warneri was at least 256 µg/mL; in [Candida] sake, 2 µg/mL. For the same compound, the CC50 at 24 h in series [2] worked out at 49.2 µg/mL (≈ 247 µM). Also, in series [3], the selectivity ratio worked out at 24.5.
Consider `CCCCC/C(C)=N\N=C1/NC(=O)CS1`, for which the MIC was 8 µg/mL in the series with Pichia kudriavzevii; 2 µg/mL in the series with Candida albicans; at least 256 µg/mL in the series on Proteus mirabilis; 4 µg/mL in the series with Candida tropicalis; at least 256 µg/mL with Enterococcus faecalis; at least 256 µg/mL in the series with Escherichia coli. In addition, the MIC with Candida parapsilosis was 8 µg/mL; in the series on Klebsiella oxytoca it was at least 256 µg/mL; in series [1] it was at least 256 µg/mL; in the series on Nakaseomyces glabratus, 2 µg/mL; in the series on Staphylococcus aureus, at least 256 µg/mL; in the series with Enterobacter it was at least 256 µg/mL. The figures for the MIC (with Staphylococcus warneri; in series [Candida] sake) were at least 256 µg/mL and 8 µg/mL, respectively. Moreover, in series [2], the CC50 at 24 h came out at 71.8 µg/mL (≈ 316 µM). In addition, the selectivity ratio in series [3] is 35.5.
Turning to `CCCC/C(CC)=N\N=C1/NC(=O)CS1`, the MIC in the series with Pichia kudriavzevii is 2 µg/mL; with Candida albicans, 4 µg/mL; with Proteus mirabilis it was at least 256 µg/mL; with Candida tropicalis it was 1 µg/mL; with Enterococcus faecalis it was at least 256 µg/mL; in the series with Escherichia coli, at least 256 µg/mL. For the same compound, the MIC in the series with Candida parapsilosis was 2 µg/mL; in the series with Klebsiella oxytoca, at least 256 µg/mL; in series [1] it was at least 256 µg/mL; in the series with Nakaseomyces glabratus it was 1 µg/mL; with Staphylococcus aureus, at least 256 µg/mL; in the series on Enterobacter, at least 256 µg/mL. Besides, the MIC in the series with Staphylococcus warneri was at least 256 µg/mL; in series [Candida] sake it was 4 µg/mL. In addition, the CC50 at 24 h in series [2] turned out to be 46.4 µg/mL (≈ 204 µM). Also, the selectivity ratio in series [3] is 11.5.
`CC1CCC/C1=N/N=C1\NC(=O)CS1` (centres undefined): the MIC in the series with Pichia kudriavzevii was 2 µg/mL; in the series on Candida albicans, 2 µg/mL; in the series with Proteus mirabilis it was at least 256 µg/mL; in the series on Candida tropicalis, 8 µg/mL; with Enterococcus faecalis it was at least 256 µg/mL; in the series with Escherichia coli, at least 256 µg/mL. Moreover, the MIC in the series with Candida parapsilosis was 2 µg/mL; in the series on Klebsiella oxytoca, at least 256 µg/mL; in series [1] it was at least 256 µg/mL; in the series with Nakaseomyces glabratus, 1 µg/mL; in the series with Staphylococcus aureus it was at least 256 µg/mL; in the series with Enterobacter it was at least 256 µg/mL. The MIC in the series on Staphylococcus warneri was at least 256 µg/mL; in series [Candida] sake, 2 µg/mL. The half-maximal cytotoxic concentration (CC50) at 24 h in [2] worked out at 52.8 µg/mL (≈ 250 µM). Further, the selectivity ratio in series [3] was found to be 26.
Take `CC1CC/C(=N/N=C2\NC(=O)CS2)C1` (centres undefined): the MIC was 2 µg/mL in the series on Pichia kudriavzevii; 2 µg/mL in the series with Candida albicans; at least 256 µg/mL with Proteus mirabilis; 2 µg/mL with Candida tropicalis; at least 256 µg/mL in the series on Enterococcus faecalis; at least 256 µg/mL in the series on Escherichia coli. Also, the MIC is 2 µg/mL in the series with Candida parapsilosis; at least 256 µg/mL in the series on Klebsiella oxytoca; at least 256 µg/mL in [1]; 2 µg/mL in the series on Nakaseomyces glabratus; at least 256 µg/mL in the series with Staphylococcus aureus; at least 256 µg/mL with Enterobacter. Moreover, the MIC was at least 256 µg/mL with Staphylococcus warneri and 2 µg/mL in [Candida] sake. For the same compound, in [2], the CC50 at 24 h stood at 50.8 µg/mL (≈ 240 µM). Moreover, the selectivity ratio in series [3] came to 25.
Take `CC1CCCC/C1=N/N=C1\NC(=O)CS1` (centres undefined): the MIC is 2 µg/mL in the series with Pichia kudriavzevii; 2 µg/mL in the series with Candida albicans; at least 256 µg/mL in the series on Proteus mirabilis; 8 µg/mL with Candida tropicalis; at least 256 µg/mL in the series on Enterococcus faecalis; at least 256 µg/mL in the series on Escherichia coli. Moreover, the MIC with Candida parapsilosis is 2 µg/mL; in the series on Klebsiella oxytoca, at least 256 µg/mL; in series [1], at least 256 µg/mL; in the series on Nakaseomyces glabratus, 1 µg/mL; in the series on Staphylococcus aureus, at least 256 µg/mL; in the series on Enterobacter it was at least 256 µg/mL. The figures for the MIC (in the series on Staphylococcus warneri; in series [Candida] sake) were at least 256 µg/mL and 2 µg/mL, respectively. The CC50 at 24 h in [2] came to 52.6 µg/mL (≈ 233 µM). Also, the selectivity ratio in series [3] came to 26.
`C/C(=N/N=C1\NC(=O)CS1)c1cccs1`: the MIC in the series on Pichia kudriavzevii is 8 µg/mL; with Candida albicans, 2 µg/mL; in the series on Proteus mirabilis, at least 256 µg/mL; in the series on Candida tropicalis, 2 µg/mL; with Enterococcus faecalis, at least 256 µg/mL; with Escherichia coli, at least 256 µg/mL. Besides, the MIC with Candida parapsilosis is 16 µg/mL; in the series on Klebsiella oxytoca it was at least 256 µg/mL; in series [1] it was at least 256 µg/mL; in the series with Nakaseomyces glabratus, 1 µg/mL; in the series with Staphylococcus aureus, at least 256 µg/mL; in the series on Enterobacter, at least 256 µg/mL. Besides, the results for the MIC (in the series with Staphylococcus warneri; in series [Candida] sake) were at least 256 µg/mL and 16 µg/mL, respectively. Also, the CC50 at 24 h in series [2] was over 100 µg/mL. The selectivity ratio in series [3] was over 50.
With `C/C(=N/N=C1\NC(=O)CS1)c1ccccn1`, the MIC with Pichia kudriavzevii was 8 µg/mL; with Candida albicans, 2 µg/mL; with Proteus mirabilis it was at least 256 µg/mL; in the series with Candida tropicalis, 1 µg/mL; in the series on Enterococcus faecalis, at least 256 µg/mL; with Escherichia coli, at least 256 µg/mL. Moreover, the MIC in the series on Candida parapsilosis was 16 µg/mL; in the series on Klebsiella oxytoca, at least 256 µg/mL; in series [1], at least 256 µg/mL; in the series with Nakaseomyces glabratus, 1 µg/mL; in the series on Staphylococcus aureus, at least 256 µg/mL; with Enterobacter, at least 256 µg/mL. Moreover, the values for the MIC (in the series on Staphylococcus warneri; in series [Candida] sake) were at least 256 µg/mL and 16 µg/mL, respectively. For the same compound, the CC50 at 24 h in [2] came to 56.8 µg/mL (≈ 242 µM). Besides, the selectivity ratio in series [3] is 28.
As to `O=C1CSC(NN=C2CCCC2)=N1`, the MIC was 2 µg/mL with Pichia kudriavzevii; 2 µg/mL in the series on Candida albicans; at least 256 µg/mL with Proteus mirabilis; 2 µg/mL with Candida tropicalis; at least 256 µg/mL with Enterococcus faecalis; at least 256 µg/mL with Escherichia coli. Moreover, the MIC with Candida parapsilosis was 2 µg/mL; in the series on Klebsiella oxytoca it was at least 256 µg/mL; in [1], at least 256 µg/mL; in the series on Nakaseomyces glabratus, 2 µg/mL; in the series on Staphylococcus aureus it was at least 256 µg/mL; with Enterobacter, at least 256 µg/mL. The MIC in the series on Staphylococcus warneri is at least 256 µg/mL; in series [Candida] sake it was 2 µg/mL. Besides, the CC50 at 24 h in series [2] was 22.2 µg/mL (≈ 113 µM). Besides, the selectivity ratio in series [3] stood at 11.1.
